According to ChEMBL document CHEMBL3400094, “Synthesis and SAR study of potent and selective PI3Kδ inhibitors” (Bioorg Med Chem Lett, 2015):

Experiments:
[1] = target: T1, Phosphatidylinositol 4,5-bisphosphate 3-kinase catalytic subunit delta isoform (Homo sapiens, UniProt O00329); assay: Inhibition of PI3Kdelta (unknown origin) by biochemical Alphascreen assay
T1 sequence (O00329 whole entry): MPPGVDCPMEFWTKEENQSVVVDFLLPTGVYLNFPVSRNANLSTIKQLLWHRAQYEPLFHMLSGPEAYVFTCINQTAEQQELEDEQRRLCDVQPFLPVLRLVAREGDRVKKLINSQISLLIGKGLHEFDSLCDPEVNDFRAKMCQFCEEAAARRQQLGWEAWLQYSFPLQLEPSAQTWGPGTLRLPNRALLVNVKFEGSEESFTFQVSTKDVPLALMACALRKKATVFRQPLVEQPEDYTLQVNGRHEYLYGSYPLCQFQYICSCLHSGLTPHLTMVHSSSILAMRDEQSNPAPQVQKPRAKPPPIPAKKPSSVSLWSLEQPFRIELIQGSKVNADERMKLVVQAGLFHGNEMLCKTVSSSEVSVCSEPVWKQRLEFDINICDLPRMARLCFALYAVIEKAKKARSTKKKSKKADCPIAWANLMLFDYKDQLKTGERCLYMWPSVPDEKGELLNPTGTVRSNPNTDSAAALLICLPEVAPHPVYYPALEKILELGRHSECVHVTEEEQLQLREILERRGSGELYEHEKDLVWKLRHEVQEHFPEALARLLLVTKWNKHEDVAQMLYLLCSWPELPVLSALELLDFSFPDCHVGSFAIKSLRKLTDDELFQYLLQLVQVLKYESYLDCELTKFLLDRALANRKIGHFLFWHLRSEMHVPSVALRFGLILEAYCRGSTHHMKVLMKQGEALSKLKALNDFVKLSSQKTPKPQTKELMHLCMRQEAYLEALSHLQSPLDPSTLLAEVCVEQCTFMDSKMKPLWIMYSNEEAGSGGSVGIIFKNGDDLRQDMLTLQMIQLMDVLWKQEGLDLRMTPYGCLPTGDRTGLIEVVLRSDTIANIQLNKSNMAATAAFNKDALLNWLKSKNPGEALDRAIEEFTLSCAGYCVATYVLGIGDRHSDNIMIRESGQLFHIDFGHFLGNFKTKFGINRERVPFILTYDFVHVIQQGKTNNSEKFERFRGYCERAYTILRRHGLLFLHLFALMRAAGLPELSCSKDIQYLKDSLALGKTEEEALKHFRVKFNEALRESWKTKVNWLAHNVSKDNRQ

[2] = target: Phosphatidylinositol 4,5-bisphosphate 3-kinase catalytic subunit gamma isoform (Homo sapiens, UniProt P48736); assay: Inhibition of PI3Kgamma (unknown origin) by biochemical Alphascreen assay
Sequence of Phosphatidylinositol 4,5-bisphosphate 3-kinase catalytic subunit gamma isoform (P48736 whole entry, canonical isoform): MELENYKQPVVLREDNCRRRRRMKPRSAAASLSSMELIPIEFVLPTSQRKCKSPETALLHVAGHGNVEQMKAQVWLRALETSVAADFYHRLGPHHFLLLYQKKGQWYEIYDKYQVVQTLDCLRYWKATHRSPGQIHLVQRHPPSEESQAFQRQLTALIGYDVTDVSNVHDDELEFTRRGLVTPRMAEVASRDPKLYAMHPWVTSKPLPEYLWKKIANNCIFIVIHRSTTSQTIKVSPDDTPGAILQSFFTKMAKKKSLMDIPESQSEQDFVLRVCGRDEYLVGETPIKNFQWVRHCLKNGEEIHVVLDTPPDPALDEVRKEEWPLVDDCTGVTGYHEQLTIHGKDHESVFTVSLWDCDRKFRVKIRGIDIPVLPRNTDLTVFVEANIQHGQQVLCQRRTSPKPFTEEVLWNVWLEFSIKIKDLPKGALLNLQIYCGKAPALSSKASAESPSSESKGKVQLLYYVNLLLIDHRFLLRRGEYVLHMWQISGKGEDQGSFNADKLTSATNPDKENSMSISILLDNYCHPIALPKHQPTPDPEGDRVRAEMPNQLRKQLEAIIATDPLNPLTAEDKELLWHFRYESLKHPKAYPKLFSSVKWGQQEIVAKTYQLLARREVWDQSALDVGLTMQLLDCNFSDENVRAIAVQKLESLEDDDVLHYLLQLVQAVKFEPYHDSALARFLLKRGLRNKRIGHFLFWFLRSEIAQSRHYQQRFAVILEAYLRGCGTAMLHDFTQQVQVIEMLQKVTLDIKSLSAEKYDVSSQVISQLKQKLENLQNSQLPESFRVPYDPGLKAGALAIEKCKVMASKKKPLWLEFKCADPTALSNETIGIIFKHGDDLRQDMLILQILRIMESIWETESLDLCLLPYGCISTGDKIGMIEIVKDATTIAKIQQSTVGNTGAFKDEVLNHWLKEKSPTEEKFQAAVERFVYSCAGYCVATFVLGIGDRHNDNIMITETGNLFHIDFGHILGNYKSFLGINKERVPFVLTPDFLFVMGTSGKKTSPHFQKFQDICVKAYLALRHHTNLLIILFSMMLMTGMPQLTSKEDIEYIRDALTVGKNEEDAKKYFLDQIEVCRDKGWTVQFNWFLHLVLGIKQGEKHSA

[3] = target: Phosphatidylinositol 4,5-bisphosphate 3-kinase catalytic subunit beta isoform (Homo sapiens, UniProt P42338); assay: Inhibition of PI3Kbeta (unknown origin) by biochemical Alphascreen assay
Sequence of Phosphatidylinositol 4,5-bisphosphate 3-kinase catalytic subunit beta isoform (P42338 whole entry, canonical isoform): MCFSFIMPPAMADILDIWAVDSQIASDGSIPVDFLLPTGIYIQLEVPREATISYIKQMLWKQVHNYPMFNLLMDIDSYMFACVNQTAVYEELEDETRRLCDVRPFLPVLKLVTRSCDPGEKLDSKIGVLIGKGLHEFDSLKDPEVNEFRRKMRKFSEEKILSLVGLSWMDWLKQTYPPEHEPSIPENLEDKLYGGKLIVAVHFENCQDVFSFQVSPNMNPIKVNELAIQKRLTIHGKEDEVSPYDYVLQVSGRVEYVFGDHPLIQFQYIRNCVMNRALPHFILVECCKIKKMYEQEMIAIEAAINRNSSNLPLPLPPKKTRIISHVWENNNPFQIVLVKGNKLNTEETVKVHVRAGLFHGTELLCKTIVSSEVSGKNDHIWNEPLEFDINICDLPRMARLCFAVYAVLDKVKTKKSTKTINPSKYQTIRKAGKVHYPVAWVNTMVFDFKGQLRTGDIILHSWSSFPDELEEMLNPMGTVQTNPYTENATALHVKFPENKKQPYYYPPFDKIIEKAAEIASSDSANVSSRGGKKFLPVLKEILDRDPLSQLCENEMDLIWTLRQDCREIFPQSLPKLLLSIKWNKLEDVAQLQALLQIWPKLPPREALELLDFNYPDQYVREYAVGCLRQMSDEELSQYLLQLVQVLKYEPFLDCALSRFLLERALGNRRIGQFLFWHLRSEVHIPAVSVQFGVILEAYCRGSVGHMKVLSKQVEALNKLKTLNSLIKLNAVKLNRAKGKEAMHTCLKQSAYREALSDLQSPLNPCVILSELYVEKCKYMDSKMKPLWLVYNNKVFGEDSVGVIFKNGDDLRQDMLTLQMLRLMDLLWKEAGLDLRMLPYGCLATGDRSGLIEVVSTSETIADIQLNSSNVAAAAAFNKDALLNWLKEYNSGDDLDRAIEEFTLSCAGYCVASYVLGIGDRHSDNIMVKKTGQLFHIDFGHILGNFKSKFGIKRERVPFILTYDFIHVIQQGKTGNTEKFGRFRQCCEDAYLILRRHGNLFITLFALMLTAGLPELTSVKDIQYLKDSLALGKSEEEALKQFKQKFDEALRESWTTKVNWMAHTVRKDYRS

[4] = target: Phosphatidylinositol 4,5-bisphosphate 3-kinase catalytic subunit alpha isoform (Homo sapiens, UniProt P42336); assay: Inhibition of PI3Kalpha (unknown origin) by biochemical Alphascreen assay
Sequence of Phosphatidylinositol 4,5-bisphosphate 3-kinase catalytic subunit alpha isoform (P42336 whole entry, canonical isoform): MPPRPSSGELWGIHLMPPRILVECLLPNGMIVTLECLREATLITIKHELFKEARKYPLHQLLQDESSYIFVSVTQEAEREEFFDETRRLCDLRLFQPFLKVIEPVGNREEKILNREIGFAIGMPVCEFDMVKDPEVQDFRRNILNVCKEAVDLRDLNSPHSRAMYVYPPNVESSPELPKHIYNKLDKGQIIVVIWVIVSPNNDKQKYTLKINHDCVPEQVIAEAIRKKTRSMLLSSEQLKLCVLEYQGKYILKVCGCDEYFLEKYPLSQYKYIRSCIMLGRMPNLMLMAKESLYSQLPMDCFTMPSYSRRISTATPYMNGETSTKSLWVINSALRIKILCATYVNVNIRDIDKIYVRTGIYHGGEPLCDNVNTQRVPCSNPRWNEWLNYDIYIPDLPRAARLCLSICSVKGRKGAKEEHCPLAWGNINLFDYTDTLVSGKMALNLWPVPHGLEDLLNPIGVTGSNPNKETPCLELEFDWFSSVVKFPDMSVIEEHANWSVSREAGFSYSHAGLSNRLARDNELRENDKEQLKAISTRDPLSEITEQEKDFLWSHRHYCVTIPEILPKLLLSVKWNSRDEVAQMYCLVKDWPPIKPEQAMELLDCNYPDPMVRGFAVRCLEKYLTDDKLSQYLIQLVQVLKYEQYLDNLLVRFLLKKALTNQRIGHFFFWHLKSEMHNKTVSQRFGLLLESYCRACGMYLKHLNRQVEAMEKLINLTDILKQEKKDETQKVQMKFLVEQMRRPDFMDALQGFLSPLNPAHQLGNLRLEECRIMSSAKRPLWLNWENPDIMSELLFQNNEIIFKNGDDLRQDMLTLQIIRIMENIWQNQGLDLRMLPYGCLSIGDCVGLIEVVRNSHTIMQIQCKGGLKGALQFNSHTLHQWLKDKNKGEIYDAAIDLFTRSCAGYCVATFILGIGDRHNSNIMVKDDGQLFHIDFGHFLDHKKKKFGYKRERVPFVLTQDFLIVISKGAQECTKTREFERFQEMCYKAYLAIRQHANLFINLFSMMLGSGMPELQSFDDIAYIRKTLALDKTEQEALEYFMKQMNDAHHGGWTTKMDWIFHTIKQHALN

[5] = target: T1, Phosphatidylinositol 4,5-bisphosphate 3-kinase catalytic subunit delta isoform; assay: Inhibition of PI3Kdelta (unknown origin) assessed as inhibition of AKT phosphorylation by cell-based HTRF assay
[6] = Clearance in Sprague-Dawley rat at 0.5 mg/kg, iv and 2 to 10 mg/kg, po; format: ADME, organism-based; details: in vivo
Outline: (§1)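 Male Sprague-Dawley rats, n=3. Compounds formulated for iv dosing at 0.5 mg/kg or oral dosing at 2-10 mg/kg.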

[7] = Oral bioavailability in Sprague-Dawley rat at 2 to 10 mg/kg; format: ADME, organism-based; details: in vivo; outline: as §1
[8] = Metabolic stability assessed as glutathione adduct formation of SO2Me after 30 mins; format: ADME; details: 0.5 h

Row | Compound | IC50 [1] [nM] | IC50 [2] [nM] | IC50 [3] [nM] | IC50 [4] [nM] | IC50 [5] [nM] | clearance [6] [mL/min/kg] | bioavailability [7] [%] | Stability [8]
1 | CC(Nc1ncnc(N)c1C#N)c1nc2ccc(F)cc2c(C#N)c1-c1ccccn1 (racemic) | 8.3 | 1420 | 240 | 4400 | 12 | – | – | –
2 | C[C@H](Nc1ncnc(N)c1C#N)c1nc2ccc(F)cc2c(NCCS(C)(=O)=O)c1-c1ccccc1 | 0.2 | 19 | 500 | 900 | 0.5 | – | – | –
3 | CC(Nc1ncnc(N)c1C#N)c1nc2ccc(F)cc2c(Cl)c1-c1ccccn1 (racemic) | 4 | 250 | 230 | 1370 | 11 | – | – | –
4 | CC(Nc1ncnc(N)c1C#N)c1nc2ccc(F)cc2c(N(C)C)c1-c1ccccn1 (racemic) | 1.4 | 290 | 710 | 1150 | 3.6 | – | – | –
5 | C[C@H](Nc1ncnc(N)c1C#N)c1nc2ccc(F)cc2c(N2CC(O)C2)c1-c1ccccn1 | 18 | 510 | 280 | 1210 | 1.4 | – | – | –
6 | C[C@H](Nc1ncnc(N)c1C#N)c1nc2ccc(F)cc2c(-c2ccccn2)c1-c1ccccn1 | – | – | – | – | – | 0.95 | 51 | –
7 | C[C@H](Nc1ncnc(N)c1C#N)c1nc2ccc(F)cc2c(N2CCOCC2)c1-c1ccccn1 | 1.2 | 200 | 80 | 830 | 1.2 | – | – | –
8 | CC(Nc1ncnc(N)c1C#N)c1nc2ccc(F)cc2cc1-c1ccccn1 (racemic) | 8.8 | 1100 | > 20000 | > 20000 | – | – | – | –
9 | Cc1cccnc1-c1c(-c2ccccn2)c([C@H](C)Nc2ncnc(N)c2C#N)nc2ccc(F)cc12 | 15 | > 20000 | > 20000 | > 20000 | – | 3.5 | – | –
10 | COCc1c(-c2ccccn2)c([C@H](C)Nc2ncnc(N)c2C#N)nc2ccc(F)cc12 | 16 | 4950 | 4030 | – | 3.1 | – | – | –

More lines, now with the values ahead:

Row | IC50 [1] [nM] | IC50 [2] [nM] | IC50 [3] [nM] | IC50 [4] [nM] | IC50 [5] [nM] | clearance [6] [mL/min/kg] | bioavailability [7] [%] | Stability [8] | Compound
11 | 1.7 | 1600 | 5000 | 1600 | – | – | – | – | C[C@H](Nc1ncnc(N)c1C#N)c1nc2ccc(F)cc2c(NCCN(C)C)c1-c1ccccc1
12 | 0.4 | 120 | 460 | 1200 | 3.1 | – | – | – | CC(Nc1ncnc(N)c1C#N)c1nc2ccc(F)cc2c(NCCO)c1-c1ccccc1 (racemic)
13 | 2.5 | 380 | 160 | 620 | – | – | – | – | C[C@H](Nc1ncnc(N)c1C#N)c1nc2ccc(F)cc2c([S+]([O-])CCO)c1-c1ccccc1 (some centres not stated)
14 | 1.2 | 11 | 8.2 | 420 | 0.8 | – | – | – | COc1c(-c2ccccc2)c([C@H](C)Nc2ncnc(N)c2C#N)nc2ccc(F)cc12
15 | 16 | 210 | > 20000 | > 20000 | 2.8 | 11.7 | 15 | – | CC(Nc1ncnc(N)c1C#N)c1nc2ccc(F)cc2c(O)c1-c1ccccc1 (racemic)
16 | 0.6 | 13 | 420 | 1080 | 2.4 | – | – | – | COCCNc1c(-c2ccccc2)c([C@H](C)Nc2ncnc(N)c2C#N)nc2ccc(F)cc12
17 | 0.7 | 220 | 510 | 920 | 0.1 | 167 | – | Unstable | C[C@H](Nc1ncnc(N)c1C#N)c1nc2ccc(F)cc2c(S(C)(=O)=O)c1-c1ccccc1
